Test [1] has as its system RAW264.7. Kind of test: Antiinflammatory activity in mouse RAW264.7 cells assessed as inhibition of Kdo2 lipid-A-stimulated arachidonic acid release at 25 uM for 1 hr. Format: functional. Particulars: for inhibition at 25 µM: RAW264.7, 1 h. The gist of the method: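 RAW 264.7 macrophages plated at 2 × 10^6 cells per well and left to adhere overnight. Preincubated 30 min with 25 μM inhibitor, then stimulated with Kdo2-Lipid A. Supernatants collected 1 h later. AA extracted and measured by HPLC-MS, normalized to pmol AA per million cells via DNA quantitation.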

The test system of test [2] is RAW264.7. Kind of test: Antiinflammatory activity in mouse RAW264.7 cells assessed as inhibition of Kdo2 lipid-A-stimulated arachidonic acid release after 1 hr. Particulars: RAW264.7, 1 h. Format: functional, cell-based. The essentials:
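RAW 264.7 macrophages grown in DMEM with 10% FBS, 2 mM glutamine, penicillin/streptomycin and non-essential amino acids at 37 °C, 5% CO2. Plated at 2 × 10^6 cells per well, adhered overnight. Inhibitor added 30 min before Kdo2-Lipid A, supernatants taken 1 h after stimulation. AA extracted and quantitated by HPLC-MS, normalized to pmol per million cells by DNA quantitation. IC50 = concentration giving half of the maximal inhibition seen.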

The target in test [3] is T1, 85/88 kDa calcium-independent phospholipase A2 (Homo sapiens) (UniProt O60733).
T1 sequence (whole entry): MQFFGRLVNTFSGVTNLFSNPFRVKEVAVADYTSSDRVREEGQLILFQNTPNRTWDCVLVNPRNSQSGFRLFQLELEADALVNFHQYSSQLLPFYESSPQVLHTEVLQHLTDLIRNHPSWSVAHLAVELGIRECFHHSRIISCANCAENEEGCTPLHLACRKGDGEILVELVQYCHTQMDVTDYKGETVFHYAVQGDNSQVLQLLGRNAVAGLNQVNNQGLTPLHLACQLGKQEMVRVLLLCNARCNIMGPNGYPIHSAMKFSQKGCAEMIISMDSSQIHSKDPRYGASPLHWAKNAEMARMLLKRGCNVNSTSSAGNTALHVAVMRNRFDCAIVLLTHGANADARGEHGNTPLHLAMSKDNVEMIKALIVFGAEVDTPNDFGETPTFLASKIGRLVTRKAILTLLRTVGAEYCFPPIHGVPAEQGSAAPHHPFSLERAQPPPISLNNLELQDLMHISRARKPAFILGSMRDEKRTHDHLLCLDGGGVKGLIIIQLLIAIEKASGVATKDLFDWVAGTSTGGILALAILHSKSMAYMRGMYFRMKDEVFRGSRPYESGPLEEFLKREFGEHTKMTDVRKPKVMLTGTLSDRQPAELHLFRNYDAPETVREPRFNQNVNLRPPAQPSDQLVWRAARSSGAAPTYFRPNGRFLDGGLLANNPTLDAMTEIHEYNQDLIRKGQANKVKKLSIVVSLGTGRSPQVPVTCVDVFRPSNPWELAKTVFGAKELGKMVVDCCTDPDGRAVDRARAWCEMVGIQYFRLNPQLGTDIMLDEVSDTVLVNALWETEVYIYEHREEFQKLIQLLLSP
Nature of the test: Inhibition of human group-6A iPLA2 at 0.091 mole fraction by mixed micellar assay. The gist of the method:
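Modified Dole assay, percent inhibition at 0.091 mole fraction inhibitor. Micelles were either 400 μM Triton X-100, 99 μM DPPC, 1.5 μM 14C-DPPC in 200 mM HEPES pH 7.0, 1 mM ATP, 2 mM DTT, 0.1 mg/ml BSA, or 400 μM Triton X-100, 98.3 μM PAPC, 1.7 μM 14C-PAPC in 100 mM HEPES pH 7.5, 2 mM ATP, 4 mM DTT.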

The target in test [4] is T2, Cytosolic phospholipase A2 (Homo sapiens) (UniProt P47712).
T2 sequence (whole entry): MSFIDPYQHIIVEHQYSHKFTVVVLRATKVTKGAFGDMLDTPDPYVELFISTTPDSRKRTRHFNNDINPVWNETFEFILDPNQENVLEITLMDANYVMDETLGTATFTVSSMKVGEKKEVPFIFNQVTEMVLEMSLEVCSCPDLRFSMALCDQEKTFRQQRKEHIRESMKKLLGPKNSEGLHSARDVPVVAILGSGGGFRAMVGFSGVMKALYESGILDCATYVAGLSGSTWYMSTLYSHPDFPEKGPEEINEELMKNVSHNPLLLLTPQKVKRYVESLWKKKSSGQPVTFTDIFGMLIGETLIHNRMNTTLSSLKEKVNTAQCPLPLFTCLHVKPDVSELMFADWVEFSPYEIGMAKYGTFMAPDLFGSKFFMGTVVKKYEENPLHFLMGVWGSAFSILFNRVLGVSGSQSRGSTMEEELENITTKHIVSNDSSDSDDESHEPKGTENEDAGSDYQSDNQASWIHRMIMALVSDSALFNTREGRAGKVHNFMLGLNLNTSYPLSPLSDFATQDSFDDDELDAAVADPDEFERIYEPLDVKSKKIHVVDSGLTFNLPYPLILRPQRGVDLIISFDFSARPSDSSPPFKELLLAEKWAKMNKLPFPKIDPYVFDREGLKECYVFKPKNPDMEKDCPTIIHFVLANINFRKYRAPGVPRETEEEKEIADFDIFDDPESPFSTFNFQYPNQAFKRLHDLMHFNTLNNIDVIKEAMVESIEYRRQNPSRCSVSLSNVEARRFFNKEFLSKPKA
Kind of test: Inhibition of human group-4A cPLA2 at 0.091 mole fraction by mixed micellar assay. The gist of the method: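 Modified Dole assay, single point at 0.091 mole fraction inhibitor. Mixed micelles: 400 μM Triton X-100, 97 μM PAPC, 1.8 μM 14C-PAPC, 3 μM PIP2. Buffer: 100 mM HEPES pH 7.5, 90 μM CaCl2, 2 mM DTT, 0.1 mg/ml BSA. Percent inhibition reported.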

For test [5], the target named is T3, Phospholipase A2 group V (Homo sapiens) (UniProt P39877).
T3 sequence (whole entry): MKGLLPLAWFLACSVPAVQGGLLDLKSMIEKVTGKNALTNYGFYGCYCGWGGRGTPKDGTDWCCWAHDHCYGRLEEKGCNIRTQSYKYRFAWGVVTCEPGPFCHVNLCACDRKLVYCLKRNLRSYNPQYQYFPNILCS
Nature of the test: Inhibition of human group-5 sPLA2 at 0.091 mole fraction by mixed micellar assay. The essentials: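 Radiometric modified Dole assay screening at 0.091 mole fraction inhibitor, giving percent inhibition. Mixed micelles of 400 μM Triton X-100, 99 μM DPPC and 1.5 μM 14C-DPPC in 50 mM Tris pH 8.0 with 5 mM CaCl2.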

Drawing on ChEMBL document CHEMBL1154042, “2-Oxoamide inhibitors of phospholipase A2 activity and cellular arachidonate release based on dipeptides and pseudodipeptides” (Bioorg Med Chem, 2009), this text covers inhibition, Activity and IC50 for 31 compounds.

The term inhibition denotes the drop in the measured response relative to a control, in per cent. As a reminder, the IC50 is the concentration that inhibits the measured activity by half.

Molecules are shown by their SMILES.

`CCCCCCCCCCC(=O)C(=O)N[C@@H](CCCC)C(=O)O`: the inhibition at 25 µM in test [1] worked out at 79%.
As for `CCCCCCCCCCCCCCC(=O)C(=O)N[C@@H](CCCC)CCC(=O)OC`, the Activity result in test [1] was “Toxic”.
Turning to `CCCCCCCCCCCCCCC(=O)C(=O)N[C@H](CCC(=O)O)CC(C)C`, the inhibition at 25 µM in test [1] was determined as 6%. Also, in test [2], the IC50 stood at 25 µM.
For `CCCCCCCCCCCCCCC(=O)C(=O)N[C@@H](CCCC)CCCC(=O)O` the same measures were 30% and 7 µM.
As for `CCCCCCCCCCCCCCC(=O)C(=O)N[C@@H](CCCC)C(=O)NCC(=O)OCC`, the values for the inhibition in test [3], in test [4] and in test [5] were more than 90%, 73% and 63%, respectively.
`CCCCCCCCCCCCCCC(=O)C(=O)NCC(=O)OC`: in test [1], the inhibition at 25 µM turned out to be 68%.
Consider `CCCCCCCCCCCCCCC(=O)C(=O)N[C@H](C(=O)NCC(=O)OC(C)(C)C)C(C)C`, for which the inhibition at 25 µM in test [1] was determined as 30%. For the same compound, the results for the inhibition in test [3], in test [4] and in test [5] were more than 90%, more than 90% and 78%, respectively.
`CCCCCCCCCCCCCCC(=O)C(=O)N[C@H](/C=C/C(=O)OC)CCCC`: the Activity entry in test [1] was “Toxic”.
With `CCCCCCCCCCCCCCC(=O)C(=O)N[C@@H](CCCC)C(=O)NCC(=O)O`, the values for the inhibition in test [3], in test [4] and in test [5] were less than 25%, more than 90% and less than 25%, respectively.
On to `CCCCCCCCCCCCCCC(=O)C(=O)NCCCC(=O)CO`, for which the results for the inhibition in test [3] and in test [4] were less than 25% and more than 90%, respectively.
As to `CCCCCCCCCCCCCCC(=O)C(=O)N[C@@H](CCCC)COCC(=O)OC(C)(C)C`, the inhibition in test [3] is 81%; in test [4] it was 44%; in test [5], 57%.
Take `CCCCCCCCCCCCCCC(=O)C(=O)N[C@@H](CCCC)C(=O)NCC(=O)OC`: the results for the inhibition in test [3], in test [4] and in test [5] were more than 90%, more than 90% and 65%, respectively.
`CCCCCCCCCCC(=O)C(=O)N[C@@H](CCC(=O)OC)COC(=O)NCCCCCCCC`: the Activity result in test [1] is “Toxic”.
As for `CCCCCCCCCCCCCCC(=O)C(=O)NCCCC(=O)O`, in test [1], the inhibition at 25 µM was 27%. For the same compound, in test [2], the IC50 was found to be 25 µM.
`CCCCCCCCCCCCCCC(=O)C(=O)N[C@H](/C=C/C=C/C(=O)O)CCCC`: in test [1], the inhibition at 25 µM was determined as 74%.
`CCCCCCCCCCCCCCC(=O)C(=O)N[C@@H](CCCC)C(=O)NCC(=O)OC(C)(C)C`: the inhibition in test [3] was more than 90%; in test [4] it was 72%; in test [5], 59%.
Regarding `CCCCCCCCCCCCCCC(=O)C(=O)NCCCC(=O)OCC`, the Activity entry in test [1] is “Toxic”.
`CCCCCCCCCCCCCCC(=O)C(=O)NCCCC(=O)COCC`: the inhibition in test [3] and in test [4] was more than 90% each time.
As for `CCCCCCCCCCCCCCC(=O)C(=O)NCCCCC(=O)OC(C)(C)C`, the inhibition at 25 µM in test [1] is 59%.
For `CCCCCCCCCCCCCCC(=O)C(=O)N[C@H](/C=C/C(=O)O)CCCC`, the inhibition at 25 µM in test [1] turned out to be 16%. Further, the IC50 in test [2] came out at 25 µM.
For `CCCCCCCCCCCCCCC(=O)C(=O)N[C@@H](CCCC)CCC(=O)O`, in that order: 30% and 25 µM.
Take `CCCCCCCCCCCCCCC(=O)C(=O)N[C@H](C(=O)NCC(=O)OC)C(C)C`: the inhibition in test [3] was less than 25%; in test [4], 25%; in test [5], less than 25%.
Regarding `CCCCCCCCCCCCCCC(=O)C(=O)N[C@H](C(=O)NCC(=O)O)C(C)C`, the values for the inhibition in test [3], in test [4] and in test [5] were less than 25%, more than 90% and less than 25%, respectively.
On to `CCCCCCCCCCCCCCC(=O)C(=O)NCCCC(=O)N(C)S(=O)(=O)c1ccc(C)cc1`, for which the Activity result in test [1] was “Toxic”.
Same read-out and setting: the same measure for `CCCCCCCCCCCCCCC(=O)C(=O)N[C@@H](C)CCC(=O)OC(C)(C)C`: “Toxic”.
As to `CCCCCCCCCCCCCCC(=O)C(=O)N[C@@H](CCCC)COCC(=O)OCC`, the inhibition in test [3] was more than 90%; in test [4], 52%; in test [5] it was 81%.
On to `CCCCCCCCCCCCCC(=O)C(=O)N[C@@H](CCCC)CCCCC(=O)O`, for which the Activity entry in test [1] is “Toxic”.
As to `CCCCCCCCCCC(=O)C(=O)N[C@@H](CCCC)CCC(=O)O`, in test [1], the inhibition at 25 µM is 62%. Besides, in test [2], the IC50 stood at 10 µM.
Take `CCCCCCCCCCCCCCC(=O)C(=O)NCCC(=O)OC(C)(C)C`: the Activity result in test [1] is “Toxic”.
Regarding `CCCCCCCCCCCCCCC(=O)C(=O)N[C@@H](CCCC)COCC(=O)O`, the values for the inhibition in test [3], in test [4] and in test [5] were less than 25%, more than 90% and less than 25%, respectively. Besides, in test [2], the IC50 was found to be 2 µM.
For the compound `CCCCCCCCCCCCCCC(=O)C(=O)N[C@H](/C=C/C(=O)OCC)CCCC`, the inhibition at 25 µM in test [1] was 11%.
